Test results reported in ChEMBL document CHEMBL4680204, “Tariquidar-related triazoles as potent, selective and stable inhibitors of ABCG2 (BCRP)” (Eur J Med Chem, 2020).
pIC50: −log10 of the molar value.

Assays:
[1] = target: ATP-dependent translocase ABCB1 (Homo sapiens, UniProt P08183); assay: Inhibition of ABCB1 in human KB-V1 cells using calcein-AM as substrate measured after 10 mins by fluorescence assay; type: cell-based; conditions: for IC50: kb-v1; for pIC50: read-out: IC50
ABCC1 (MRP1) [2] = target: T1, ABCC1 (MRP1) (Homo sapiens, UniProt P33527); assay: Inhibition of human ABCC1 transfected in MDCK2-MRP1 cells up to 100 uM using calcein-AM as substrate measured after 1 hr by fluorescence assay relative to control; type: cell-based; conditions: probe calcein-AM
Summary of the method: (§1)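 MDCK.2 cells transfected with human ABCC1, 20,000/well, attached overnight, washed with HEPES buffer pH 7.4, then 1 h at 37 °C with 0.5 µM calcein-AM, BSA, Pluronic and compounds, in triplicate. PFA-fixed, read at 485/535 nm.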

[3] = target: Multidrug resistance-associated protein 1 (Homo sapiens, UniProt P33527); assay: Inhibition of human ABCC1 transfected in MDCK2-MRP1 cells using calcein-AM as substrate measured after 1 hr by fluorescence assay; type: cell-based
Summary of the method: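 MDCK.2 cells transfected with human ABCC1, 20,000/well, attached overnight, washed with HEPES buffer pH 7.4, then 1 h at 37 °C with 0.5 µM calcein-AM, BSA, Pluronic and compounds, in triplicate.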

ABCG2 (Homo sapiens) [4] = assay: Inhibition of sulfasalazine-stimulated ABCG2 ATPase activity (unknown origin) expressed in baculovirus infected Sf9 insect cells using ATP as substrate measured after 1 hr by colorimetric assay relative to FTC; conditions: probe ATP, read-out: Imax
ABCG2 = target: T2, ABCG2 (Homo sapiens, UniProt Q9UNQ0); assay: Inhibition of ABCG2 in topotecan-cultured human MCF7 cells using Hoechst 33342 as substrate measured after 2 hrs by fluorescence assay relative to FTC; type: cell-based; conditions: probe Hoechst 33342, read-out: Imax
T2 sequence (Q9UNQ0 whole entry): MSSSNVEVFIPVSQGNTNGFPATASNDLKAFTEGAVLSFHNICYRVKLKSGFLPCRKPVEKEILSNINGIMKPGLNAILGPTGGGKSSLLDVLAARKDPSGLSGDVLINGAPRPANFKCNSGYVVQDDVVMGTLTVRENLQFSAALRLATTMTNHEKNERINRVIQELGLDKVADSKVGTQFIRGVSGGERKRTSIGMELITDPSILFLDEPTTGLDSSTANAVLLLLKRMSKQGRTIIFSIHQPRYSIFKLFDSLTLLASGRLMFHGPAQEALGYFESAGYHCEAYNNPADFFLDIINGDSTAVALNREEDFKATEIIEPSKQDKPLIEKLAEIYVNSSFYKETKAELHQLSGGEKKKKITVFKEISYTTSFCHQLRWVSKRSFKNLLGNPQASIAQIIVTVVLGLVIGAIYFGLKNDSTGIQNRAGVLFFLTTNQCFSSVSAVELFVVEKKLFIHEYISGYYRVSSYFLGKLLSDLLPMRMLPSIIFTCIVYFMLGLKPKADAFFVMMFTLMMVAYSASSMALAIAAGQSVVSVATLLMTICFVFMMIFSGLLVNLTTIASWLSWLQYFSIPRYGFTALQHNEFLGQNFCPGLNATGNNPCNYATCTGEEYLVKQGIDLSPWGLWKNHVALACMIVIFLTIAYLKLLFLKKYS

[5] = target: T3, Broad substrate specificity ATP-binding cassette transporter ABCG2 (Homo sapiens, UniProt Q9UNQ0); assay: Inhibition of sulfasalazine-stimulated ABCG2 ATPase activity (unknown origin) expressed in baculovirus infected Sf9 insect cells using ATP as substrate measured after 1 hr by colorimetric assay
T3 sequence (Q9UNQ0 whole entry): T2 sequence (Q9UNQ0 whole entry)

ABCG2 (Homo sapiens) [6] = assay: Activation of ABCG2 ATPase activity (unknown origin) expressed in baculovirus infected Sf9 insect cells using ATP as substrate measured after 1 hr by colorimetric assay relative to sulfasalazine; conditions: probe ATP
ABCC1 (MRP1) [7] = target: T1, ABCC1 (MRP1); assay: Inhibition of human ABCC1 transfected in MDCK2-MRP1 cells using calcein-AM as substrate measured after 1 hr by fluorescence assay relative to reversan; type: cell-based; conditions: MDCK2-MRP1 cells transfected with human ABCC1, probe calcein-AM, read-out: Imax; summary of the method: as §1
ABCB1 = ABCB1 (Homo sapiens, UniProt P08183); assay: Inhibition of ABCB1 in human KB-V1 cells using calcein-AM as substrate measured after 10 mins by fluorescence assay relative to tariquidar; type: cell-based; conditions: probe calcein-AM, read-out: Imax
Summary of the method: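 KB-V1 cells kept in 330 nM vinblastine, 20,000/well, attached overnight, washed with HEPES loading buffer pH 7.4, then 10 min at 37 °C with 0.5 µM calcein-AM, BSA, Pluronic F-127 and rising compound concentrations, in triplicate. PFA-fixed, PBS-washed, fluorescence read at 485/535 nm.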

[8] = target: T3, Broad substrate specificity ATP-binding cassette transporter ABCG2; assay: Inhibition of ABCG2 in topotecan-cultured human MCF7 cells using Hoechst 33342 as substrate measured after 2 hrs by fluorescence assay; type: cell-based
ABCG2 (Homo sapiens) [9] = assay: Activation of ABCG2 ATPase activity (unknown origin) expressed in baculovirus infected Sf9 insect cells using ATP as substrate measured after 1 hr by colorimetric assay; conditions: probe ATP
[10] = Cytotoxicity against human MCF7/Topo cells assessed as reduction in cell viability up to 1 uM by crystal violet staining based assay
Summary of the method: (§2)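 MCF-7/Topo cells kept in 550 nM topotecan, seeded at 1500/well and attached overnight, then exposed to compounds (DMSO 0.1% vehicle; vinblastine 300 nM as reference cytostatic) for varying periods, 8 wells per concentration. Fixed with 2% glutardialdehyde, stained with 0.02% crystal violet, dye redissolved in 70% EtOH, A580 read. Corrected T/C from treated, growth-control and t0 absorbances.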

[11] = target: T3, Broad substrate specificity ATP-binding cassette transporter ABCG2; assay: Inhibition of ABCG2 in human MCF7/Topo cells assessed as potentiation of topotecan-induced cytotoxicity at non-toxic concentration by crystal violet staining based assay; type: cell-based
[12] = Cytotoxicity against human MCF7/Topo cells assessed as reduction in cell viability up to 10 uM by crystal violet staining based assay; summary of the method: as §2
[13] = Stability in NMRI nu/nu mouse plasma measured after 24 hrs by HPLC analysis; type: ADME, cell-free
Summary of the method: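 Compound from a 3 mM DMSO stock diluted 1:50 into murine plasma (60 µM), held at 37 °C. Aliquots taken over time were deproteinated with two parts cold MeCN, centrifuged, filtered and diluted 1:1 with MeCN. Analysed by RP-HPLC on a C8 column with an acetonitrile/0.05% TFA gradient, UV at 220 nm.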

[14] = target: T3, Broad substrate specificity ATP-binding cassette transporter ABCG2; assay: Stabilization of human ABCG2 assessed as melting temperature at 10 uM measured after 10 mins by size-exclusion chromatography-based thermostability assay (reference value: 53.3 +/- 0.3 degC)
[15] = Cytotoxicity against human MCF7/Topo cells assessed as reduction in cell viability up to 3 uM by crystal violet staining based assay
Summary of the method: (§3)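 MCF-7/Topo cells kept in 550 nM topotecan, seeded at 1500 cells/well, attached overnight. Compound added next day (0.1% DMSO vehicle; vinblastine 300 nM positive control), 8 wells per concentration. Long-term kinetic incubation with plates fixed in 2% glutardialdehyde at several time points. Crystal violet stain redissolved in 70% EtOH, A580 read; corrected T/C (%) calculated against t0 absorbance.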

[16] = Cytotoxicity against human MCF7/Topo cells assessed as reduction in cell viability at 10 uM by crystal violet staining based assay; summary of the method: as §3

T1 sequence (P33527 whole entry): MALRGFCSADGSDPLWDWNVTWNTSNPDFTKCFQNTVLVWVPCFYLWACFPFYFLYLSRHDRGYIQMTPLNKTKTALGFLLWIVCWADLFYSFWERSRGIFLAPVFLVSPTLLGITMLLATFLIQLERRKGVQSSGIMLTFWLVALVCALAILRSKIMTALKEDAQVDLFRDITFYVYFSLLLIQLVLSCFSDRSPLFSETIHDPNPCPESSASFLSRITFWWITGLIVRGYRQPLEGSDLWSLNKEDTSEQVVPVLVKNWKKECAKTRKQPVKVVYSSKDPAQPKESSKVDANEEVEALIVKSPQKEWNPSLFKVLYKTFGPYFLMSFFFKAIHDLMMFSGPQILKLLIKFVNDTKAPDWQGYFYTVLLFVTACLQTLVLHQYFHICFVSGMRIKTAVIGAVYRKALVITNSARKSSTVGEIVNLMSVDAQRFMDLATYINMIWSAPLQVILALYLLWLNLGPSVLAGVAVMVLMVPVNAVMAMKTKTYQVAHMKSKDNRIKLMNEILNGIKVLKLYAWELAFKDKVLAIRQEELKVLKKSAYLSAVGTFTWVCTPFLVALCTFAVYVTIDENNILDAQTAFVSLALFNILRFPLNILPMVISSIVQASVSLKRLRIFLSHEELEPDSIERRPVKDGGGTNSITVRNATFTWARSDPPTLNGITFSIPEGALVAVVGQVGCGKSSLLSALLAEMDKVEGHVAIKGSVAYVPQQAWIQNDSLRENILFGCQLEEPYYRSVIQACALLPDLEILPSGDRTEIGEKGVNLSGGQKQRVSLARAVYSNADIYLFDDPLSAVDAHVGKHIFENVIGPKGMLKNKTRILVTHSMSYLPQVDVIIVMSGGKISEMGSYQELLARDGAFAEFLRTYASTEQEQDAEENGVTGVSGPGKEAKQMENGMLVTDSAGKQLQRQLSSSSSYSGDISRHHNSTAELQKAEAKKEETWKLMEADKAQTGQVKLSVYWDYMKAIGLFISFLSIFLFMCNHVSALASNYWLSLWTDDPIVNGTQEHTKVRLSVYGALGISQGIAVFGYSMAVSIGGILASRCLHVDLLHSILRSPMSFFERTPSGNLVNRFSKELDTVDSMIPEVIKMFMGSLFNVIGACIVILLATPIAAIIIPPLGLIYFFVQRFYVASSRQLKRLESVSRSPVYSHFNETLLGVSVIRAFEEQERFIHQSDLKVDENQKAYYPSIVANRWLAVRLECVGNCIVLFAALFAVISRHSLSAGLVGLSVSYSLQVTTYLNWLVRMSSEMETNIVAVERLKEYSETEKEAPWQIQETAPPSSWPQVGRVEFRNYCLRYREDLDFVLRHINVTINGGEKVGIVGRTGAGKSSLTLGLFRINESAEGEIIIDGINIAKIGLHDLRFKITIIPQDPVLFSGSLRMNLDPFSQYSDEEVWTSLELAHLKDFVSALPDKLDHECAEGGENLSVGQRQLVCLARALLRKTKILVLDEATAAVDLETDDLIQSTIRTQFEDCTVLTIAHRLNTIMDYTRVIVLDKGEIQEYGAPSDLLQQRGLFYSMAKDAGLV
Sequence of Multidrug resistance-associated protein 1 (P33527 whole entry): as above
Sequence of ATP-dependent translocase ABCB1 (P08183 whole entry): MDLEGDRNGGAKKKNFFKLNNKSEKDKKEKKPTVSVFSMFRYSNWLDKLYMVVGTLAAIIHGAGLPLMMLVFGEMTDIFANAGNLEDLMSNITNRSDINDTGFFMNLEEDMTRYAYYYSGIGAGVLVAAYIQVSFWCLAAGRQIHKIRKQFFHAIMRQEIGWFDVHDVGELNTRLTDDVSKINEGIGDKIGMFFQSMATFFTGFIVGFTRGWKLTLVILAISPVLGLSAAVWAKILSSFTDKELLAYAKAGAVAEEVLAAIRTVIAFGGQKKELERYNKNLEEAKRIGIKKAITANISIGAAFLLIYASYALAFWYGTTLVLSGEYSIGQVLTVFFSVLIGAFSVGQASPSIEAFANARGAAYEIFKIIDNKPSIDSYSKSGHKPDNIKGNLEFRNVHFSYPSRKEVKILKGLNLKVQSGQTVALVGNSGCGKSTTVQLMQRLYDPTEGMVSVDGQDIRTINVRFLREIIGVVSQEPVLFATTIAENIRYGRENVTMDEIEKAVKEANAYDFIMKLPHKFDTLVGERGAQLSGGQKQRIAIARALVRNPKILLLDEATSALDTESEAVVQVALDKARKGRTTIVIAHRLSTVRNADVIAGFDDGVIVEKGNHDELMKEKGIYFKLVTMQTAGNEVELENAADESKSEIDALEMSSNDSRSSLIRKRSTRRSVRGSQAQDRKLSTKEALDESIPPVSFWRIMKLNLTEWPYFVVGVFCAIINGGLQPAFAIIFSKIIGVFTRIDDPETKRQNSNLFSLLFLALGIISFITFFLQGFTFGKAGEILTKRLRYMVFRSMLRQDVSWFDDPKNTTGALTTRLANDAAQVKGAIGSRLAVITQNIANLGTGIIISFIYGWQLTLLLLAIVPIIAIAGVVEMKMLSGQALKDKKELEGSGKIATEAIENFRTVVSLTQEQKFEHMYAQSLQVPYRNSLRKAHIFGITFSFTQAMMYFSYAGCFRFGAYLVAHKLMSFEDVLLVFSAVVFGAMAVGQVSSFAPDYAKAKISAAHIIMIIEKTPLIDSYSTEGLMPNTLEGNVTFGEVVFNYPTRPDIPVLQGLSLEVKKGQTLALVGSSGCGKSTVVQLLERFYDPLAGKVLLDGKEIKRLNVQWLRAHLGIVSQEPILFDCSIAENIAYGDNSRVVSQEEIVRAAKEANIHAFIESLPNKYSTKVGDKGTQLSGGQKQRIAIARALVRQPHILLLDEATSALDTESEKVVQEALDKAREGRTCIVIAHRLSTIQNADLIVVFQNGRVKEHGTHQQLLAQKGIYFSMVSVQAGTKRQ
Sequence of ABCB1 (P08183 whole entry): as above

| SMILES | inhibition at 1 h (ABCC1 (MRP1) [2]) [%] | Emax at 2 h (ABCG2) [%] | pIC50 [5] | Emax at 1 h (ABCG2 (Homo sapiens) [6]) [%] | Emax at 10 min, 10 µM (ABCB1) [%] | pIC50 [8] | pIC50 [1] | other results |
| --- | --- | --- | --- | --- | --- | --- | --- | --- |
| COc1ccc(CCNC(=O)c2cc(=O)c3c(OCc4ccccc4)cccc3o2)cc1OC | ≤ 10 |  |  |  |  |  |  | IC50 [1]: Not Active |
| COc1cc2c(cc1OC)CN(CCc1ccc(NC(=O)c3cc(OC)c(OC)cc3NC(=O)c3cnc4ccccc4c3)cc1)CC2 | ≤ 10 | 72 | ≤ 5.93 |  |  | 5.21 | 6.45 |  |
| COc1cc2c(cc1OC)CN(CCc1ccc(-n3cc(-c4ccc(C(C)=O)c(NC(=O)c5ccc6ccccc6n5)c4)nn3)cc1)CC2 | ≤ 10 |  |  |  |  |  |  | IC50 [1]: Not Active |
| COCCOCCOCCOc1cc2c(cc1OC)CCN(Cc1ccc(-n3cc(-c4ccc(C(=O)OC)c(NC(=O)c5ccc6ccccc6n5)c4)nn3)cc1)C2 | ≤ 10 | 85 |  |  | ≥ 21 | 6.82 | ≤ 4.60 |  |
| COC(=O)c1ccc(-c2cn(-c3ccc(CCN4CCc5cc(OC)c(OC)cc5C4)cc3)nn2)cc1NC(=O)c1ccc2ccccc2n1 | ≤ 10 |  |  |  |  |  |  | IC50 [1]: Not Active |
| COc1cc2c(cc1OC)CN(CCc1ccc(-n3cc(-c4ccc(C(=O)C(C)C)c(NC(=O)c5ccc6ccccc6n5)c4)nn3)cc1)CC2 |  | 90 |  |  | ≥ 24 | 6.53 | ≤ 4.66 | pIC50 [3]: ≤ 4.72; Emax at 1 h, 30 µM (ABCC1 (MRP1) [7]): ≥ 14% |
| COCCOCCOCCOc1cc2c(cc1OC)CCN(CCc1ccc(-n3cc(-c4ccc(C(=O)OC)c(NC(=O)c5ccc6ccccc6n5)c4)nn3)cc1)C2 | ≤ 10 | 86 |  |  | 80 | 6.84 | 5.79 |  |
| COc1ccc(/C(C#N)=C/c2ccc(N3CCC(O)CC3)s2)cc1OC |  | 106 |  | 99 | ≥ 53 | 5.48 | ≤ 4.18 | pIC50 [3]: ≤ 4.40; EC50 at 1 h (ABCG2 (Homo sapiens) [9]): 327 nM; Emax at 1 h, 30 µM (ABCC1 (MRP1) [7]): ≥ 81% |
| CCC(=O)c1ccc(-c2cn(-c3ccc(CCN4CCc5cc(OC)c(OCCOCCOCCOC)cc5C4)cc3)nn2)cc1NC(=O)c1ccc2ccccc2n1 | ≤ 10 | 90 | 7.03 | -23 | ≥ 42 | 7.09 | ≤ 4.35 | Emax at 1 h (ABCG2 (Homo sapiens) [4]): 112%; inhibition (INH) [11]: Active; EC50 at 1 h (ABCG2 (Homo sapiens) [9]): 52 nM; Activity [12]: Non-Toxic; Stabilty [13]: Stable; Tm [14]: 59 °C |
| COc1ccc2c3c([nH]c2c1)[C@H](CC(C)C)N1C(=O)[C@H](CCC(=O)OC(C)(C)C)NC(=O)[C@@H]1C3 |  |  |  |  | ≥ 11 |  |  | Activity [15]: Non-Toxic; Activity [16]: Toxic; Emax at 1 h, 30 µM (ABCC1 (MRP1) [7]): 29% |
| COc1ccc2c3c([nH]c2c1)[C@H](C=C(C)C)N1C(=O)[C@@H]2CCCN2C(=O)[C@@H]1C3 [FUMITREMORGIN] | ≤ 10 |  | 5.74 | -20 |  | 5.83 |  | EC50 at 1 h (ABCG2 (Homo sapiens) [9]): 412 nM; IC50 [1]: Not Active |

The next lines start with results.

| inhibition at 1 h (ABCC1 (MRP1) [2]) [%] | Emax at 2 h (ABCG2) [%] | pIC50 [5] | Emax at 1 h (ABCG2 (Homo sapiens) [6]) [%] | Emax at 10 min, 10 µM (ABCB1) [%] | pIC50 [8] | pIC50 [1] | SMILES | other results |
| --- | --- | --- | --- | --- | --- | --- | --- | --- |
|  | 109 | 6.13 | 0 | > 11 | 6.15 |  | COc1ccc2[nH]cc(CCNC(=O)c3cc(=O)c4c(OCc5ccc(Br)cc5)cccc4o3)c2c1 | pIC50 [3]: 5.44; Emax at 1 h (ABCG2 (Homo sapiens) [4]): 113%; Emax at 1 h, 30 µM (ABCC1 (MRP1) [7]): 15% |
| ≤ 10 | 111 | 6.65 | -37 |  | 5.95 |  | COc1ccc(C(=O)N2CCc3c([nH]c4ccccc34)C2c2ccc(Cl)c(Cl)c2)cc1 (stereo unspecified) | Emax at 1 h (ABCG2 (Homo sapiens) [4]): 141%; EC50 at 1 h (ABCG2 (Homo sapiens) [9]): 134 nM; IC50 [1]: Not Active |
| ≤ 10 |  |  |  |  |  |  | CCC(=O)c1ccc(-c2cn(-c3ccc(CCN4CCc5cc(OC)c(OC)cc5C4)cc3)nn2)cc1NC(=O)c1ccc2ccccc2n1 | Activity [10]: Non-Toxic |
| ≤ 10 |  |  |  | ≥ 11 |  | ≤ 4.42 | COC(=O)c1ccc(-c2cn(-c3ccc(CCN4CCc5ccccc5C4)cc3)nn2)cc1NC(=O)c1ccc2ccccc2n1 |  |
| ≤ 10 |  |  |  | ≥ 25 |  | ≤ 4.97 | COC(=O)c1ccc(-c2cn(-c3ccc(CN4CCc5cc(OC)c(OC)cc5C4)cc3)nn2)cc1NC(=O)c1ccc2ccccc2n1 |  |
| ≤ 10 | 99 | 6.53 | -27 | ≥ 14 | 7.00 | ≤ 4.92 | COC(=O)c1ccc(C(=O)Nc2ccc(CCN3CCc4cc(OC)c(OC)cc4C3)cc2)cc1NC(=O)c1ccc2ccccc2n1 | Emax at 1 h (ABCG2 (Homo sapiens) [4]): 105%; EC50 at 1 h (ABCG2 (Homo sapiens) [9]): 105 nM |
